Measurements as given in ChEMBL document CHEMBL3792373, “Anti-methicillin resistant Staphylococcus aureus activity, synergism with oxacillin and molecular docking studies of metronidazole-triazole hybrids” (Eur J Med Chem, 2016).
≈ marks a conversion by molar mass, not a printed value.

Key:
[1] = Cytotoxicity against human THP1 cells upto 50 uM treated 3 times per week for 14 days by MTT assay; assay type: cell-based; conditions: thp-1, 336 h
Staphylococcus aureus [2] = test: Bactericidal activity against methicillin-resistant Staphylococcus aureus isolate 1a assessed as reduction in colony counts at 32 ug/ml after 8 hrs by pour plate method (reference value: 8.30 +/- 0.442 log10CFU/ml); assay type: functional
Staphylococcus aureus [3] = test: Bactericidal activity against methicillin-resistant Staphylococcus aureus isolate 1a assessed as reduction in colony counts at 32 ug/ml after 12 hrs by pour plate method (reference value: 10.12 +/- 0.428 log10CFU/ml); assay type: functional
Staphylococcus aureus [4] = test: Bactericidal activity against methicillin-resistant Staphylococcus aureus isolate 1a assessed as reduction in colony counts at 32 ug/ml after 24 hrs by pour plate method (reference value: 12.64 +/- 0.224 log10CFU/ml); assay type: functional
Staphylococcus aureus [5] = test: Bactericidal activity against methicillin-resistant Staphylococcus aureus isolate 1a assessed as reduction in colony counts at 32 ug/ml after 4 hrs by pour plate method (reference value: 6.14 +/- 0.456 log10CFU/ml); assay type: functional
Staphylococcus aureus [6] = test: Bactericidal activity against methicillin-resistant Staphylococcus aureus isolate 1a assessed as reduction in colony counts at 32 ug/ml after 16 hrs by pour plate method (reference value: 12.50 +/- 0.291 log10CFU/ml); assay type: functional
Staphylococcus aureus [7] = test: Bactericidal activity against methicillin-resistant Staphylococcus aureus isolate 1a assessed as reduction in colony counts at 32 ug/ml after 20 hrs by pour plate method (reference value: 12.73 +/- 0.223 log10CFU/ml); assay type: functional
Staphylococcus aureus [8] = test: Antimicrobial activity against methicillin-resistant Staphylococcus aureus isolate 29a after 24 hrs by agar plate dilution method; assay type: functional
Summary of the method: (§1)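 Clinical MRSA isolates from axilla/nasal swabs, identified by mannitol salt agar, Gram stain and coagulase test. Agar plate dilution with compound series 0.03–128 µg/mL. Inoculum suspended in water to McFarland 0.5. Incubation 24 h at 37 °C. MIC read as the lowest level without white growth spots. Dilution series quality-controlled with S. aureus NCTC 6571.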

Staphylococcus aureus [9] = test: Antimicrobial activity against methicillin-resistant Staphylococcus aureus isolate 1a after 24 hrs by agar plate dilution method; assay type: functional; summary of the method: as §1
Staphylococcus aureus [10] = test: Antimicrobial activity against methicillin-resistant Staphylococcus aureus isolate 6a after 24 hrs by agar plate dilution method; assay type: functional
Summary of the method: (§2)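 Clinical MRSA isolates, from axilla/nasal swabs and identified by mannitol salt agar, Gram stain and coagulase test. […] Inoculum adjusted to McFarland 0.5 in water. Plates incubated 24 h at 37 °C and scored for growth spots. Dilution series quality-controlled with S. aureus NCTC 6571. Combination lines used a 1:1 mixture with oxacillin.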

Staphylococcus aureus [11] = test: Antimicrobial activity against methicillin-resistant Staphylococcus aureus isolate 26a after 24 hrs by agar plate dilution method; assay type: functional; summary of the method: as §1
Staphylococcus aureus [12] = test: Antimicrobial activity against methicillin-resistant Staphylococcus aureus isolate 2a after 24 hrs by agar plate dilution method; assay type: functional; summary of the method: as §1
Staphylococcus aureus [13] = test: Antimicrobial activity against methicillin-resistant Staphylococcus aureus isolate 14a after 24 hrs by agar plate dilution method; assay type: functional; summary of the method: as §1
Staphylococcus aureus [14] = test: Antimicrobial activity against methicillin-resistant Staphylococcus aureus isolate 25a after 24 hrs by agar plate dilution method; assay type: functional; summary of the method: as §1
Staphylococcus aureus [15] = test: Antimicrobial activity against methicillin-resistant Staphylococcus aureus isolate 13a after 24 hrs by agar plate dilution method; assay type: functional; summary of the method: as §1
Staphylococcus aureus [16] = test: Antimicrobial activity against methicillin-resistant Staphylococcus aureus isolate 18a after 24 hrs by agar plate dilution method; assay type: functional; summary of the method: as §1
Staphylococcus aureus [17] = test: Antimicrobial activity against methicillin-resistant Staphylococcus aureus isolate 19a after 24 hrs by agar plate dilution method; assay type: functional; summary of the method: as §1
Staphylococcus aureus [18] = test: Antimicrobial activity against methicillin-resistant Staphylococcus aureus isolate 17a after 24 hrs by agar plate dilution method; assay type: functional; summary of the method: as §1
Staphylococcus aureus [19] = test: Antimicrobial activity against methicillin-resistant Staphylococcus aureus isolate 22a after 24 hrs by agar plate dilution method; assay type: functional; summary of the method: as §1
Staphylococcus aureus [20] = test: Antimicrobial activity against methicillin-resistant Staphylococcus aureus isolate 23a after 24 hrs by agar plate dilution method; assay type: functional; summary of the method: as §1
Staphylococcus aureus [21] = test: Antimicrobial activity against methicillin-resistant Staphylococcus aureus isolate 21a after 24 hrs by agar plate dilution method; assay type: functional; summary of the method: as §1
Staphylococcus aureus [22] = test: Antimicrobial activity against methicillin-resistant Staphylococcus aureus isolate 27a after 24 hrs by agar plate dilution method; assay type: functional; summary of the method: as §1
Staphylococcus aureus [23] = test: Antimicrobial activity against methicillin-resistant Staphylococcus aureus isolate 15a after 24 hrs by agar plate dilution method; assay type: functional; summary of the method: as §1
Staphylococcus aureus [24] = test: Antimicrobial activity against methicillin-resistant Staphylococcus aureus isolate 3a after 24 hrs by agar plate dilution method; assay type: functional; summary of the method: as §1
Staphylococcus aureus [25] = test: Antimicrobial activity against methicillin-resistant Staphylococcus aureus isolate 16a after 24 hrs by agar plate dilution method; assay type: functional; summary of the method: as §1
Staphylococcus aureus [26] = test: Antimicrobial activity against methicillin-resistant Staphylococcus aureus isolate 12a after 24 hrs by agar plate dilution method; assay type: functional; summary of the method: as §1
Staphylococcus aureus [27] = test: Antimicrobial activity against methicillin-resistant Staphylococcus aureus isolate 7a after 24 hrs by agar plate dilution method; assay type: functional; summary of the method: as §2
Staphylococcus aureus [28] = test: Antimicrobial activity against methicillin-resistant Staphylococcus aureus isolate 10a after 24 hrs by agar plate dilution method; assay type: functional; summary of the method: as §1
Staphylococcus aureus [29] = test: Antimicrobial activity against methicillin-resistant Staphylococcus aureus isolate 11a after 24 hrs by agar plate dilution method; assay type: functional; summary of the method: as §1
Staphylococcus aureus [30] = test: Antimicrobial activity against methicillin-resistant Staphylococcus aureus isolate 5a after 24 hrs by agar plate dilution method; assay type: functional; summary of the method: as §2
Staphylococcus aureus [31] = test: Antimicrobial activity against methicillin-resistant Staphylococcus aureus isolate 30a after 24 hrs by agar plate dilution method; assay type: functional; summary of the method: as §1
Staphylococcus aureus [32] = test: Antimicrobial activity against methicillin-resistant Staphylococcus aureus isolate 9a after 24 hrs by agar plate dilution method; assay type: functional; summary of the method: as §2
Staphylococcus aureus [33] = test: Antimicrobial activity against methicillin-resistant Staphylococcus aureus isolate 24a after 24 hrs by agar plate dilution method; assay type: functional; summary of the method: as §1
Staphylococcus aureus [34] = test: Antimicrobial activity against methicillin-resistant Staphylococcus aureus isolate 28a after 24 hrs by agar plate dilution method; assay type: functional; summary of the method: as §1
Staphylococcus aureus [35] = test: Antimicrobial activity against methicillin-resistant Staphylococcus aureus isolate 8a after 24 hrs by agar plate dilution method; assay type: functional; summary of the method: as §2
Staphylococcus aureus [36] = test: Antimicrobial activity against methicillin-resistant Staphylococcus aureus isolate 20a after 24 hrs by agar plate dilution method; assay type: functional; summary of the method: as §1
Staphylococcus aureus [37] = test: Antimicrobial activity against methicillin-resistant Staphylococcus aureus isolate 4a after 24 hrs by agar plate dilution method; assay type: functional; summary of the method: as §1

## Cc1ncc([N+](=O)[O-])n1CCn1cc(CNc2cccc(F)c2)nn1
[1]
  Activity: Non-toxic

## COc1cc(NCc2cn(CCn3c([N+](=O)[O-])cnc3C)nn2)cc(OC)c1
[1]
  Activity: Non-toxic

## Cc1ncc([N+](=O)[O-])n1CCn1cc(CNc2cccc(Cl)c2Cl)nn1
[1]
  Activity: Non-toxic

## Cc1ncc([N+](=O)[O-])n1CCn1cc(CNCCc2ccccc2)nn1
[1]
  Activity: Non-toxic

## Cc1ccc(OCc2cn(CCn3c([N+](=O)[O-])cnc3C)nn2)cc1
[1]
  Activity: Non-toxic

## Cc1ncc([N+](=O)[O-])n1CCn1cc(COc2ccc([N+](=O)[O-])cc2)nn1
[1]
  Activity: Non-toxic

## Cc1ncc([N+](=O)[O-])n1CCn1cc(COc2ccccc2)nn1
[1]
  Activity: Non-toxic

## CCC(=O)OCc1cn(CCn2c([N+](=O)[O-])cnc2C)nn1
[1]
  Activity: Non-toxic

## Cc1ncc([N+](=O)[O-])n1CCn1cc(COC2CCCCO2)nn1 (stereo not drawn)
[1]
  Activity: Non-toxic

## Cc1ncc([N+](=O)[O-])n1CCn1cc(COc2ccccc2Cl)nn1
[1]
  Activity: Non-toxic

## Cc1ncc([N+](=O)[O-])n1CCn1cc(-c2ccccc2)nn1
[1]
  Activity: Non-toxic

## Cc1ncc([N+](=O)[O-])n1CCn1cc(COc2ccc(C=O)cc2)nn1
[1]
  Activity: Non-toxic

## Cc1ncc([N+](=O)[O-])n1CCn1cc(C2(O)CCCCC2)nn1
[1]
  Activity: Non-toxic

## Cc1ccccc1OCc1cn(CCn2c([N+](=O)[O-])cnc2C)nn1
[1]
  Activity: Non-toxic

## Cc1ncc([N+](=O)[O-])n1CCn1cc(COc2ccccc2C=O)nn1
[1]
  Activity: Non-toxic

## Cc1ncc([N+](=O)[O-])n1CCn1cc(CBr)nn1
[1]
  Activity: Non-toxic

## Cc1ncc([N+](=O)[O-])n1CCO [METRONIDAZOLE]
Staphylococcus aureus [2]
  Activity: 6.45 log10CFU/ml
Staphylococcus aureus [3]
  Activity: 8.01 log10CFU/ml
Staphylococcus aureus [4]
  Activity: 8.3 log10CFU/ml
Staphylococcus aureus [5]
  Activity: 5.91 log10CFU/ml
Staphylococcus aureus [6]
  Activity: 8.25 log10CFU/ml
Staphylococcus aureus [7]
  Activity: 8.14 log10CFU/ml

## Cc1onc(-c2ccccc2)c1C(=O)N[C@@H]1C(=O)N2[C@@H]1SC(C)(C)[C@@H]2C(=O)O [OXACILLIN]
Staphylococcus aureus [8]
  MIC: 32 µg/mL (≈ 79.7 µM)
Staphylococcus aureus [9]
  MIC: > 128 µg/mL
Staphylococcus aureus [10]
  MIC: > 128 µg/mL
Staphylococcus aureus [11]
  MIC: 32 µg/mL (≈ 79.7 µM)
Staphylococcus aureus [12]
  MIC: > 128 µg/mL
Staphylococcus aureus [13]
  MIC: > 128 µg/mL
Staphylococcus aureus [14]
  MIC: 64 µg/mL (≈ 159 µM)
Staphylococcus aureus [15]
  MIC: > 128 µg/mL
Staphylococcus aureus [16]
  MIC: > 128 µg/mL
Staphylococcus aureus [17]
  MIC: > 128 µg/mL
Staphylococcus aureus [18]
  MIC: > 128 µg/mL
Staphylococcus aureus [2]
  Activity: 7.62 log10CFU/ml
Staphylococcus aureus [19]
  MIC: 32 µg/mL (≈ 79.7 µM)
Staphylococcus aureus [20]
  MIC: 64 µg/mL (≈ 159 µM)
Staphylococcus aureus [21]
  MIC: 64 µg/mL (≈ 159 µM)
Staphylococcus aureus [22]
  MIC: 32 µg/mL (≈ 79.7 µM)
Staphylococcus aureus [3]
  Activity: 8.35 log10CFU/ml
Staphylococcus aureus [23]
  MIC: > 128 µg/mL
Staphylococcus aureus [4]
  Activity: 12.34 log10CFU/ml
Staphylococcus aureus [24]
  MIC: > 128 µg/mL
Staphylococcus aureus [5]
  Activity: 6.05 log10CFU/ml
Staphylococcus aureus [25]
  MIC: > 128 µg/mL
Staphylococcus aureus [26]
  MIC: > 128 µg/mL
Staphylococcus aureus [27]
  MIC: > 128 µg/mL
Staphylococcus aureus [28]
  MIC: > 128 µg/mL
Staphylococcus aureus [29]
  MIC: > 128 µg/mL
Staphylococcus aureus [6]
  Activity: 11.2 log10CFU/ml
Staphylococcus aureus [7]
  Activity: 11.95 log10CFU/ml
Staphylococcus aureus [30]
  MIC: > 128 µg/mL
Staphylococcus aureus [31]
  MIC: 64 µg/mL (≈ 159 µM)
Staphylococcus aureus [32]
  MIC: > 128 µg/mL
Staphylococcus aureus [33]
  MIC: 16 µg/mL (≈ 39.9 µM)
Staphylococcus aureus [34]
  MIC: 128 µg/mL (≈ 319 µM)
Staphylococcus aureus [35]
  MIC: > 128 µg/mL
Staphylococcus aureus [36]
  MIC: > 128 µg/mL
Staphylococcus aureus [37]
  MIC: > 128 µg/mL
